Reference: ChEMBL document CHEMBL1130341, “Novel indole-2-carboxamide and cycloalkeno[1,2-b]indole derivatives. Structure-activity relationships for high inhibition of human LDL peroxidation” (J Med Chem, 1997)
pIC50: −log10 of the molar value.

Experiments:
[1] = Tested for inhibition of copper induced lipid peroxidation in human low density lipoproteins (LDL); format: functional
How it was run: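 LDL isolated by ultracentrifugation from pooled plasma of healthy normolipidemic human donors. Oxidation driven by copper for 3 h at 24 °C. Compounds in DMSO added just before oxidation, at 10 concentrations from 10^-7 to 10^-3 M, in duplicate. TBARS measured by the Yagi method. IC50 by linear regression; also given as an activity ratio versus probucol.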

[2] = Activity ratio versus Probucol in lipid peroxidation; format: functional
How it was run: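 LDL isolated by ultracentrifugation from pooled plasma of healthy normolipidemic human donors. Compounds were added in DMSO just before copper-induced oxidation (3 h, 24 °C). Ten concentrations from 10^-7 to 10^-3 M were tested in duplicate. Read-out was TBARS inhibition (Yagi method), and IC50 came from linear regression. Activity was expressed as a ratio versus probucol to correct for LDL batch variation.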

Rattus norvegicus = species: Rattus norvegicus; experiment: Inhibitory concentration against KCL-induced rat thoracic contraction; format: functional
How it was run: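 Isolated rat aorta contracted with hyperpotassic solution (KCl 60 mM). Inhibition of contraction measured at eight concentrations, 10^-8 to 3 × 10^-5 M, each in duplicate, on two separate preparations. IC50 obtained from the concentration-response curve by linear regression. Flunarizine as reference.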

Bos taurus = species: Bos taurus; experiment: Inhibitory concentration against protection of bovine endothelial cells against cytotoxicity of oxidised LDL; format: functional; details: Endothelial cell
How it was run: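 Cells kept 48 h in the presence of oxidized LDL, washed twice with PBS. Viability read by MTT (250 µg mL^-1 in phenol red-free RPMI, 2 h, 37 °C), solubilized in DMSO, OD 540 nm, expressed as % of cells grown without oxidized LDL. Six concentrations, five assays each; IC50 by linear regression.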

Endothelial cell = experiment: Inhibitory concentration against 15-lipoxygenase, by inhibiting 15-HETE production by human umbilical vein endothelial cells (HUVEC) stimulated by calcium ionophore A 23187 at concentration of 10e-5 M.; format: cell-based
How it was run: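 HUVEC (isolated) preincubated 15 min at 37 °C with compound at 10^-5 M in DMSO, in triplicate; stimulated with calcium ionophore A 23187 (5 × 10^-6 M in DMSO).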

Row | Structure (SMILES) | pIC50 [1] | pIC50 (Rattus norvegicus) | Ratio [2] | pIC50 (Bos taurus) | inhibition (Endothelial cell)
1 | CC(C)(Sc1cc(C(C)(C)C)c(O)c(C(C)(C)C)c1)Sc1cc(C(C)(C)C)c(O)c(C(C)(C)C)c1 [PROBUCOL] | 5.30 |  |  |  | 
2 | Cn1c(C(=O)N2CCN(C(c3ccc(F)cc3)c3ccc(F)cc3)CC2)cc2cc(O)ccc21 | 6.22 | 5.82 | 5 | 6.85 | 
3 | Cn1c2c(c3cc(O)ccc31)CCCC2 | 6.22 |  | 3 |  | 
4 | Oc1ccc2[nH]c3c(c2c1)CCCCCC3 | 6.30 |  | 2 |  | 
5 | CCSc1ccc2c(c1)c1c(n2C)CCCC1 | 4.70 |  | 0.1 |  | 
6 | CN(C(=O)c1cc2cc(O)ccc2n1C)c1cccc(Cl)c1 | > 7.00 |  | > 20 |  | 
7 | CN(C(=O)c1cc2cc(O)ccc2n1C)c1cccc(C(F)(F)F)c1 | 6.00 |  | 0.5 |  | 
8 | Cn1c2c(c3cc(O)ccc31)CCCCCC2 | 7.00 |  | 10 |  | 
9 | CN(C(=O)c1cc2cc(O)ccc2n1C)c1cccc(Br)c1 | 6.10 |  | 2.5 |  | 
10 | COc1ccc2[nH]c3c(c2c1)CCCC3 | 6.00 |  | 3 |  | 
11 | Cn1c2c(c3cc(O)ccc31)CCCCC2 | 7.00 |  |  |  | 62%

The next lines start with results.

Row | pIC50 [1] | pIC50 (Rattus norvegicus) | Structure (SMILES) | Ratio [2] | pIC50 (Bos taurus) | inhibition (Endothelial cell)
12 | 6.00 |  | CN(C(=O)c1cc2cc(O)ccc2[nH]1)c1ccccc1 | 1 |  | 
13 | 6.00 |  | O=C(Nc1ccccc1)c1cc2cc(O)ccc2[nH]1 | 3 |  | 
14 | < 3.00 |  | COc1ccc2[nH]c(C(=O)N(C)c3ccccc3)cc2c1 | < 0.001 |  | 
15 | 7.00 |  | CCCCCCN(C(=O)c1cc2cc(O)ccc2[nH]1)c1ccccc1 | 10 |  | 
16 | 4.05 |  | COc1ccc2c(c1)cc(C(=O)N(C)c1ccccc1)n2C | 0.02 |  | 
17 | 6.05 |  | Cn1c(C(=O)Nc2ccccc2)cc2cc(O)ccc21 | 0.3 |  | 
18 | 6.00 |  | Cn1c(C(=O)Nc2cccc(Cl)c2)cc2cc(O)ccc21 | 0.8 |  | 
19 | 4.00 |  | CCCCCCCCN(C(=O)c1cc2cc(SCC)ccc2[nH]1)c1ccccc1 | 0.03 |  | 
20 | 5.00 |  | CCCCCCCCN(C(=O)c1cc2cc(O)ccc2[nH]1)c1ccccc1 | 0.3 |  | 
21 | 5.30 |  | COc1ccc(CN2CCN(C(=O)c3cc4cc(O)ccc4[nH]3)CC2)c(OC)c1OC | 1 |  | 
22 | 6.10 |  | COc1cc(NC(=O)c2cc3cc(O)ccc3[nH]2)cc(OC)c1OC | 3.8 |  | 
23 | 6.00 |  | CCCCN(C(=O)c1cc2cc(O)ccc2n1C)c1ccccc1 | 3 |  | 
24 | 3.70 |  | COc1cccc(N(C)C(=O)c2cc3cc(OC)ccc3n2C)c1 | 0.01 |  | 
25 | 6.05 |  | COc1ccc2[nH]c(C(=O)Nc3ccccc3)cc2c1 | 2.2 |  | 
26 | 6.70 |  | CN(C(=O)c1cc2cc(O)ccc2n1C)c1ccccc1 | 10 |  | 
27 | 6.70 |  | CCCCCCN(C(=O)c1cc2cc(O)ccc2n1C)c1ccccc1 | 5 |  | 
